How the values were obtained:
Type in all cases: functional, cell-based
[1] = system: OVCAR-3; test: Cytotoxicity in human OVCAR3 cells assessed as reduction in cell viability incubated for 48 hrs by MTT assay; details: OVCAR-3, 48 h
Outline: (§1)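 Cells grown at 37°C, 5% CO₂ (HepG2, OVCAR-3, Caov-3 in DMEM + 10% FBS; A549, HeLa, A375, MCF-7 in RPMI 1640 + 10% FBS). Seeded at 4-5×10³/well in triplicate, adhered overnight, exposed to 0.03–300 μM (DMSO <0.1%) for 48 h. MTT added for 4 h, formazan dissolved in DMSO, absorbance read. IC50 from dose–response curves, mean ± SD of at least three independent experiments.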

[2] = system: HepG2; test: Cytotoxicity in human HepG2 cells assessed as reduction in cell viability incubated for 48 hrs by MTT assay; details: HepG2, 48 h; outline: as §1
[3] = system: A-375; test: Cytotoxicity in human A375 cells assessed as reduction in cell viability incubated for 48 hrs by MTT assay; details: A-375, 48 h; outline: as §1
[4] = system: HeLa; test: Cytotoxicity in human HeLa cells assessed as reduction in cell viability incubated for 48 hrs by MTT assay; outline: as §1
[5] = system: MCF7; test: Cytotoxicity in human MCF7 cells assessed as reduction in cell viability incubated for 48 hrs by MTT assay; details: MCF7, 48 h; outline: as §1
[6] = system: A549; test: Cytotoxicity in human A549 cells assessed as reduction in cell viability incubated for 48 hrs by MTT assay; details: A549, 48 h; outline: as §1
[7] = system: Caov-3 cell line; test: Cytotoxicity in human Caov3 cells assessed as reduction in cell viability incubated for 48 hrs by MTT assay; details: Caov-3, 48 h; outline: as §1

Compound | IC50 [1] | IC50 [2] | IC50 [3] | IC50 [4] | IC50 [5] | IC50 [6] | IC50 [7]
Cc1ncc([N+](=O)[O-])n1CCOC(=O)NC(Nc1ccc2ccccc2n1)C(Cl)(Cl)Cl (stereo not given) | 90.1 µM | 22.7 µM | 14 µM | 9.1 µM | 99.6 µM | 47.5 µM | 72.6 µM
Cc1ncc([N+](=O)[O-])n1CCOC(=O)NC(n1cnc2c(Cl)ncnc21)C(Cl)(Cl)Cl (stereo not given) | > 300 µM | > 300 µM | > 300 µM | > 300 µM | > 300 µM | > 300 µM | > 300 µM
Cc1ncc([N+](=O)[O-])n1CCOC(=O)NC(n1cnc2ccccc21)C(Cl)(Cl)Cl (stereo not given) | > 300 µM | > 300 µM | > 300 µM | 214 µM | > 300 µM | > 300 µM | > 300 µM
Cc1ncc([N+](=O)[O-])n1CCOC(=O)NC(Nc1nccc(N)n1)C(Cl)(Cl)Cl (stereo not given) | > 300 µM | > 300 µM | > 300 µM | > 300 µM | > 300 µM | > 300 µM | > 300 µM
Cc1ncc([N+](=O)[O-])n1CCOC(=O)NC(Nc1cc2ccccc2cn1)C(Cl)(Cl)Cl (stereo not given) | 109 µM | 26 µM | 12.5 µM | 38.9 µM | 141 µM | 84.3 µM | 95.2 µM
Cc1ncc([N+](=O)[O-])n1CCOC(=O)NC(n1cnc2c(Cl)nc(N)nc21)C(Cl)(Cl)Cl (stereo not given) | > 300 µM | > 300 µM | > 300 µM | 57.3 µM | > 300 µM | > 300 µM | > 300 µM
Cn1c([N+](=O)[O-])cnc1COC(=O)NC(n1cnc2c(N)nc(Cl)nc21)C(Cl)(Cl)Cl (stereo not given) | 70.4 µM | 43.8 µM | 1.2 µM | 51.2 µM | 53.3 µM | 61.4 µM | 64.3 µM
Cn1c([N+](=O)[O-])cnc1COC(=O)NC(n1cnc2c(N)nc(F)nc21)C(Cl)(Cl)Cl (stereo not given) | 0.6 µM | 3.8 µM | 2.7 µM | 0.2 µM | 1.5 µM | 0.5 µM | 0.3 µM
Cc1ncc([N+](=O)[O-])n1CCOC(=O)NC(n1cnc2c(NC(=O)c3ccccc3)ncnc21)C(Cl)(Cl)Cl (stereo not given) | 225 µM | > 300 µM | > 300 µM | > 300 µM | > 300 µM | 244 µM | > 300 µM
Cc1ncc([N+](=O)[O-])n1CCOC(=O)NC(Nc1nccc(=O)[nH]1)C(Cl)(Cl)Cl (stereo not given) | > 300 µM | > 300 µM | > 300 µM | > 300 µM | > 300 µM | > 300 µM | > 300 µM
Cc1ncc([N+](=O)[O-])n1CCOC(=O)NC(n1cnc2c(N)nc(Cl)nc21)C(Cl)(Cl)Cl (stereo not given) | 131 µM | 7.3 µM | 246 µM | 218 µM | > 300 µM | 160 µM | 144 µM
COc1ccnc(NC(NC(=O)OCCn2c([N+](=O)[O-])cnc2C)C(Cl)(Cl)Cl)n1 (stereo not given) | 198 µM | 79.8 µM | 44.1 µM | 128 µM | 186 µM | 264 µM | 157 µM
Cc1ncc([N+](=O)[O-])n1CCOC(=O)NC(n1cnc2c(Cl)nc(F)nc21)C(Cl)(Cl)Cl (stereo not given) | > 300 µM | 55.1 µM | 121 µM | > 300 µM | 62.1 µM | > 300 µM | > 300 µM
Cc1ncc([N+](=O)[O-])n1CCOC(=O)NC(Nc1nccc2ccccc12)C(Cl)(Cl)Cl (stereo not given) | 61.4 µM | 46.8 µM | 37.3 µM | > 300 µM | > 300 µM | > 300 µM | 81.1 µM
Nc1nc(Cl)nc2c1ncn2C(NC(=O)OCc1ccccc1)C(Cl)(Cl)Cl (stereo not given) | 37.9 µM | > 300 µM | > 300 µM | > 300 µM | 138 µM | 78.5 µM | 65 µM
O=C(NC(n1ncc2c(O)ncnc21)C(Cl)(Cl)Cl)OCCc1ccccn1 (stereo not given) | > 300 µM | 271 µM | > 300 µM | > 300 µM | > 300 µM | > 300 µM | > 300 µM
Cc1ncc([N+](=O)[O-])n1CCOC(=O)NC(Nc1nccc(Cl)n1)C(Cl)(Cl)Cl (stereo not given) | > 300 µM | > 300 µM | 20 µM | > 300 µM | > 300 µM | 94.9 µM | > 300 µM
Cc1c(Cl)nc(NC(NC(=O)OCCn2c([N+](=O)[O-])cnc2C)C(Cl)(Cl)Cl)nc1Cl (stereo not given) | 25 µM | 13.6 µM | 11.9 µM | 27.1 µM | 114 µM | 184 µM | 31.2 µM

Compound | IC50 [1] | IC50 [2] | IC50 [3] | IC50 [4] | IC50 [5] | IC50 [6] | IC50 [7]
Cc1ncc([N+](=O)[O-])n1CCOC(=O)NC(Nc1nc(Cl)c(N)c(Cl)n1)C(Cl)(Cl)Cl (stereo not given) | 21.1 µM | 25.8 µM | 14 µM | 17.5 µM | 20.6 µM | 31.9 µM | 19.2 µM
Cc1ncc([N+](=O)[O-])n1CCOC(=O)NC(n1cnc2c(N(C)C)ncnc21)C(Cl)(Cl)Cl (stereo not given) | > 300 µM | > 300 µM | 27.3 µM | 160 µM | > 300 µM | 191 µM | 264 µM
Cc1ncc([N+](=O)[O-])n1CCOC(=O)NC(n1cnc2c(NCc3ccccc3)ncnc21)C(Cl)(Cl)Cl (stereo not given) | 243 µM | 33.2 µM | > 300 µM | 71.8 µM | 96 µM | 148 µM | > 300 µM
CCOC(=O)NC(n1cnc2c(N)nc(Cl)nc21)C(Cl)(Cl)Cl (stereo not given) | 132 µM | 59 µM | 125 µM | 152 µM | 87.2 µM | 59.7 µM | 92.9 µM
CCOC(=O)NC(n1cnc2c(N)nc(F)nc21)C(Cl)(Cl)Cl (stereo not given) | 0.5 µM | 1.4 µM | 1.8 µM | 0.9 µM | 0.8 µM | 0.5 µM | 0.6 µM
Nc1ncnc2c1cnn2C(NC(=O)OCCN1CCOCC1)C(Cl)(Cl)Cl (stereo not given) | 0.8 µM | 19.5 µM | 1.2 µM | < 10 µM | 19.3 µM | 13.4 µM | 1 µM
CC(=O)Nc1nc2c(ncn2C(NC(=O)OCCn2c([N+](=O)[O-])cnc2C)C(Cl)(Cl)Cl)c(=O)[nH]1 (stereo not given) | > 300 µM | > 300 µM | > 300 µM | > 300 µM | > 300 µM | > 300 µM | > 300 µM
Nc1nc(F)nc2c1ncn2C(NC(=O)OCCc1ccccn1)C(Cl)(Cl)Cl (stereo not given) | 0.8 µM | 1 µM | 0.4 µM | 3 µM | 1 µM | 3.5 µM | 1.1 µM
Cc1ncc([N+](=O)[O-])n1CCOC(=O)NC(n1cnc2c(N)nc(N)nc21)C(Cl)(Cl)Cl (stereo not given) | > 300 µM | 19.7 µM | 170 µM | 120 µM | > 300 µM | > 300 µM | > 300 µM
O=C(NC(Nc1ncnc2c1cnn2C(NC(=O)OCCc1ccccn1)C(Cl)(Cl)Cl)C(Cl)(Cl)Cl)OCCc1ccccn1 (stereo not given) | > 300 µM | 81.3 µM | > 300 µM | 110 µM | 162 µM | 53.7 µM | 146 µM
Cc1ncc([N+](=O)[O-])n1CCOC(=O)NC(Nc1ccncn1)C(Cl)(Cl)Cl (stereo not given) | > 300 µM | > 300 µM | 5.3 µM | > 300 µM | > 300 µM | > 300 µM | > 300 µM
Cc1ncc([N+](=O)[O-])n1CCOC(=O)NC(n1cnc2c(OCc3ccccc3)nc(N)nc21)C(Cl)(Cl)Cl (stereo not given) | > 300 µM | 71.1 µM | > 300 µM | > 300 µM | 89.1 µM | 146 µM | > 300 µM
Cc1ncc([N+](=O)[O-])n1CCOC(=O)NC(Nc1nc(Cl)cc(Cl)n1)C(Cl)(Cl)Cl (stereo not given) | 17 µM | 23.3 µM | 8.1 µM | 15.6 µM | 32.4 µM | 49.5 µM | 22.5 µM
Cc1ncc([N+](=O)[O-])n1CCOC(=O)NC(n1cnc2c(N)ncnc21)C(Cl)(Cl)Cl (stereo not given) | > 300 µM | > 300 µM | 182 µM | > 300 µM | > 300 µM | > 300 µM | > 300 µM
Cc1ncc([N+](=O)[O-])n1CCOC(=O)NC(n1cnc2c(Cl)nc(Cl)nc21)C(Cl)(Cl)Cl (stereo not given) | 162 µM | 54.6 µM | 68.5 µM | 142 µM | 218 µM | 72.8 µM | 224 µM
Cc1ccnc(NC(NC(=O)OCCn2c([N+](=O)[O-])cnc2C)C(Cl)(Cl)Cl)n1 (stereo not given) | 164 µM | 31.2 µM | 37.5 µM | 94.7 µM | 152 µM | 27.3 µM | 155 µM
Nc1nc(N)c2ncn(C(NC(=O)OCCN3CCOCC3)C(Cl)(Cl)Cl)c2n1 (stereo not given) | 11.5 µM | 8.6 µM | 94.7 µM | 47.5 µM | 125 µM | 47.2 µM | 10.5 µM
